ChEMBL document CHEMBL1828560, “Design, synthesis and biological study of pinacolyl boronate-substituted stilbenes as novel lipogenic inhibitors” (Bioorg Med Chem Lett, 2011)
The source made the active and inactive calls. No cut-off for these calls is given here.

How the values were obtained:
HepG2 [1] = assay: Inhibition of FAS gene expression in human HepG2 cells at 30 uM after 6 hrs by quantitative RT-PCR; format: functional, cell-based
Method in brief: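 HepG2 cells grown at 37°C, 5% CO2 in DMEM with 10% FBS, penicillin-streptomycin and 20mM glutamine; compounds at 30μM for 6 hours. Total RNA extracted with Trizol; 2 μg reverse-transcribed to cDNA; FAS transcript quantified by real-time qPCR with cyclophilin B as invariant control. Three independent samples averaged; compared with DMSO.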

HepG2 [2] = assay: Cytotoxicity against human HepG2 cells; format: cell-based
FaO [3] = assay: Inhibition of lipogenesis in rat FaO cells assessed as decrease in synthesis rate of palmitate at 20 uM after 12 hrs by deuterium enrichment-GC/MS method in presence of 100 nM insulin; format: functional, cell-based
Method in brief: (§1)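 Rat hepatoma FAO cells, maintained in DMEM with 10% FBS, treated at 20μM for 12 hours with 100 nM insulin. Cells cultured in DMEM containing 10% 2H2O for 18 hours; deuterium incorporation into palmitate or cholesterol measured by GC/MS to give synthesis rate. Averages of three independent samples vs DMSO.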

HepG2 [4] = assay: Inhibition of HMGCR gene expression in human HepG2 cells after 6 hrs by measuring mRNA level of HMGCR using quantitative RT-PCR; format: functional, cell-based
Method in brief: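 HepG2 cells cultured in DMEM plus 10% FBS, penicillin-streptomycin, 20mM glutamine (37°C, 5% CO2), exposed to a series of concentrations for 6 hours. HMGCR mRNA measured by qRT-PCR: Trizol RNA extraction, 2 μg RNA converted to cDNA, real-time PCR normalized to cyclophilin B.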

FaO [5] = assay: Inhibition of cholesterol biosynthesis in rat FaO cells at 20 uM after 12 hrs by deuterium enrichment-GC/MS method in presence of 100 nM insulin; format: functional, cell-based; method in brief: as §1
Mus musculus = species on record: Mus musculus; assay: Toxicity in mouse; format: organism-based; conditions: in vivo

Q: Which results are given for `CC1(C)OB(c2ccc(C=Cc3cc(Cl)cc(Cl)c3)cc2)OC1(C)C` (mixture of isomers)?
A: inhibition (HepG2 [1]): Active; Activity (HepG2 [2]): Non-toxic

Q: With `CC1(C)OB(c2ccc(C=Cc3ccc(O)cc3)cc2)OC1(C)C` (mixture of isomers) as the compound, how does the inhibition (HepG2 [1]) read?
A: Active

Q: What about the Activity (HepG2 [2]) of the same compound?
A: Non-toxic

Q: What about the inhibition (FaO [3]) of the same compound?
A: Active

Q: What about the inhibition (HepG2 [4]) of the same compound?
A: Dose-dependent effect

Q: And the inhibition (FaO [5])?
A: Active

Q: And the Activity (Mus musculus)?
A: Non-toxic

Q: For `COc1ccc(C=Cc2ccc(B3OC(C)(C)C(C)(C)O3)cc2)cc1` (mixture of isomers), which inhibition (HepG2 [1]) is on record?
A: inactive

Q: What about the inhibition (HepG2 [4]) of the same compound?
A: inactive
